This test concerns the target P450-SS9 (cytochrome P450 from Photobacterium profundum strain SS9) (Photobacterium profundum, UniProt Q6LGK6). Nature of the test: absorbance. Type of test: binding. Summed up:
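Enzyme at 0.8-1.8 μM was titrated with fatty acids or derivatives, added from 30-140 mM acetone stocks, at 25 °C with stirring in 0.1 M Na-Hepes pH 7.4 with 0.5 mM EDTA. Absorbance spectra were PCA/SVD-resolved into high-spin, low-spin and P420 standards. Kd came from a tight-binding (square-root) equation fit.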
With `CCCCC/C=C\C/C=C\C/C=C\C/C=C\CCCC(=O)O` [arachidonic acid], the affinity, expressed as Kd, was 19.2 ± 4.2 µM.
The result for `CCCCC/C=C\C/C=C\C/C=C\C/C=C\CCCC(=O)NCC(=O)O` [arachidonoyl glycine] reads 16.7 ± 0.1 µM.
The result for `CCCCCCCCCCCCCC(=O)O` [myristic acid] reads 0.97 ± 0.42 µM.
The result for `CCCCCCCC/C=C\CCCCCCCC(=O)NCC(=O)O` [oleoyl glycine] reads 49.5 ± 30 µM.
Turning to `CCCCCCCCCCCCCCCC(=O)O` [palmitic acid], the dissociation constant Kd (as a rule, the free concentration of one partner at which half of the binding sites on the other are occupied at equilibrium, for simple one-to-one binding) came out at 24.3 ± 8.2 µM.

Values taken from paper PMC3027307 (Biochemistry, 2010).
